In ChEMBL document CHEMBL1156780, “6-(Het)aryl-7-deazapurine ribonucleosides as novel potent cytostatic agents” (J Med Chem, 2010) one finds GI50 and IC50 data, which are given here for 17 compounds.

Usually GI50 stands for the concentration at which growth is held to half of that of the control. Lower therefore signals more potent growth inhibition. The IC50 is the concentration that gives 50% inhibition. High values mean weaker potency in that assay, low ones greater potency in that assay.

Test [1] can be described thus: Cytostatic activity against human Hs578 cells after 5 days by SRB assay. Format: functional. To be noted: Hs578, 120 h. An outline of the steps:
(§1)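 Cells seeded in RPMI (colon, breast, lung lines), MEM (Du145) or F12K (PC3) with 10% FBS, 37 °C overnight. Day-zero plates fixed with cold 10% TCA. Compounds added as 5-fold serial dilutions for 5 days. Fixed, stained with 0.057% SRB in 1% acetic acid, dye solubilized in 10 mM Tris pH 10.5, A500 read. Growth % corrected for day-0 OD; GIC₅₀ from sigmoidal fit.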
(In general: Sulforhodamine B stains cellular protein and so reports cell mass.)

For a further test, the system named is HL-60. Description: Cytotoxicity against human HL60 cells after 3 days by XTT assay. In kind it is functional, cell-based. The conditions noted are these: HL-60, 72 h. The gist of the method: (§2)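 Cell viability of CCRF-CEM, HL60 and HeLa cells measured by XTT assay after 72 h incubation with compounds. IC₅₀ taken as mean of 2–4 independent experiments.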
On the technique in general: Formazan colour is commonly taken as a measure of viable cells.

The subject of a further test is CCRF-CEM. Kind of test: Cytotoxicity against human CCRF-CEM cells after 3 days by XTT assay. Format: functional, cell-based. To be noted: 72 h. The gist of the method:
as §2

Test [2] is described as follows: Cytotoxicity against human HeLaS3 cells after 3 days by XTT assay. In kind it is functional, cell-based. The conditions noted are these: HeLa S3, 72 h.
The test system of a further test is A549. Description: Cytostatic activity against human A549 cells after 5 days by SRB assay. In kind it is functional. The conditions noted are these: A549, 120 h. An outline of the steps:
as §1

The subject of another test is DU-145. Description: Cytostatic activity against human DU145 cells after 5 days by SRB assay. Format: functional. The conditions noted are these: DU-145, 120 h. An outline of the steps: as §1
The next test deals with HCT-116. Description: Cytostatic activity against human HCT116 cells after 5 days by SRB assay. To be noted: HCT-116, 120 h. Format: functional. An outline of the steps:
as §1

In a further test the test system is NCI-H23. Kind of test: Cytotoxicity against human NCI-H23 cells after 5 days by SRB assay. Format: functional. The conditions noted are these: NCI-H23, 120 h. An outline of the steps: as §1
The next test relates to PC-3. Description: Cytotoxicity against human PC3 cells after 5 days by SRB assay. Format: functional. To be noted: PC-3, 120 h. The gist of the method: as §1
For a further test, the system named is HCT-15. Description: Cytotoxicity against human HCT15 cells after 5 days by SRB assay. In kind it is functional. To be noted: HCT-15, 120 h. An outline of the steps:
as §1

A further test concerns BT-549. Kind of test: Cytotoxicity against human BT549 cells after 5 days by SRB assay. Format: functional. The conditions noted are these: BT-549, 120 h. The gist of the method:
as §1

Molecules are shown by their SMILES. Where only a bound is given, the exact number is not on record here.

Take `OC[C@H]1O[C@@H](n2cc(F)c3c(-c4cc[nH]c4)ncnc32)[C@H](O)[C@@H]1O`: the GI50 in test [1] was 360 nM; with A549, 130 nM; with DU-145, 10 nM; in the test with HCT-116 it was 250 nM. Also, the IC50 in the test with HL-60 came out at 1900 nM; in the test on CCRF-CEM, 930 nM; in test [2], 8900 nM.
On to `OC[C@H]1O[C@@H](n2cc(Cl)c3c(-c4ccccc4)ncnc32)[C@H](O)[C@@H]1O`, for which the GI50 is over 10000 nM in test [1], 2500 nM with A549, 140 nM in the test with DU-145 and 1400 nM in the test on HCT-116. Also, the IC50 in the test on HL-60 is 1200 nM; in the test with CCRF-CEM it was 910 nM; in [2], 420 nM.
Regarding `OC[C@H]1O[C@@H](n2ccc3c(Cc4ccccc4)ncnc32)[C@H](O)[C@@H]1O`, the GI50 (in [1]; in the test with A549; with DU-145; with HCT-116) was over 10000 nM throughout. Besides, the IC50 in the test on HL-60 is over 10000 nM; in the test on CCRF-CEM, 3800 nM; in [2], over 7500 nM.
On to `OC[C@H]1O[C@@H](n2cc(F)c3c(-c4ccco4)ncnc32)[C@H](O)[C@@H]1O`, for which the GI50 in [1] was 180 nM; in the test with NCI-H23, 4300 nM; with PC-3, 75 nM; in the test on HCT-15 it was 57 nM; in the test on BT-549 it was 110 nM; with A549, 110 nM. The GI50 turned out to be 5 nM in the test on DU-145 and 39 nM in the test with HCT-116. Moreover, the results for the IC50 (in the test with HL-60; in the test on CCRF-CEM; in test [2]) were 1200 nM, 1400 nM and 8000 nM, respectively.
As for `OC[C@H]1O[C@@H](n2cc(F)c3c(-c4nccs4)ncnc32)[C@H](O)[C@@H]1O`, the GI50 in [1] amounted to 570 nM; in the test on A549, 900 nM; in the test with DU-145 it was 24 nM; in the test on HCT-116 it was 1300 nM. Also, the figures for the IC50 (with HL-60; with CCRF-CEM; in [2]) were 1000 nM, 550 nM and 3100 nM, respectively.
Consider `OC[C@H]1O[C@@H](n2cc(F)c3c(-c4ccsc4)ncnc32)[C@H](O)[C@@H]1O`, for which the GI50 in test [1] worked out at 810 nM; in the test with A549, 380 nM; in the test on DU-145, 66 nM; in the test with HCT-116 it was 140 nM. In addition, the results for the IC50 (in the test with HL-60; in the test on CCRF-CEM; in [2]) were 4900 nM, 560 nM and 210 nM, respectively.
Consider `OC[C@H]1O[C@@H](n2cc(Cl)c3c(-c4ccoc4)ncnc32)[C@H](O)[C@@H]1O`, for which the GI50 in [1] came to 1600 nM; in the test on A549 it was 1100 nM; with DU-145 it was 54 nM; in the test on HCT-116, 2000 nM. Besides, the values for the IC50 (with HL-60; in the test on CCRF-CEM; in test [2]) were 2500 nM, 1100 nM and 2700 nM, respectively.
As for `OC[C@H]1O[C@@H](n2ccc3c(-c4ccc(F)cc4)ncnc32)[C@H](O)[C@@H]1O`, the GI50 was 2500 nM in test [1], over 10000 nM with A549, 730 nM in the test with DU-145 and over 10000 nM in the test with HCT-116. Besides, the concentration for half-maximal inhibition (IC50) in the test with HL-60 stood at 52700 nM; with CCRF-CEM, 23200 nM; in test [2], 2900 nM.
Regarding `OC[C@H]1O[C@@H](n2ccc3c(-c4ccn[nH]4)ncnc32)[C@H](O)[C@@H]1O`, the GI50 was 3900 nM in [1], 3300 nM in the test on A549, 410 nM in the test on DU-145 and 7300 nM with HCT-116. Moreover, the IC50 was 10100 nM with HL-60, 910 nM in the test with CCRF-CEM and 1100 nM in test [2].
`COc1ccc(-c2ncnc3c2ccn3[C@@H]2O[C@H](CO)[C@@H](O)[C@H]2O)cc1`: the 50% growth inhibitory concentration (GI50) in test [1] was over 10000 nM; in the test with A549, over 10000 nM; in the test on DU-145, 1300 nM; in the test on HCT-116, over 10000 nM. Besides, the IC50 with HL-60 is over 10000 nM; in the test on CCRF-CEM, 10900 nM; in test [2], over 10000 nM.
Take `OC[C@H]1O[C@@H](n2ccc3c(-c4cccnc4)ncnc32)[C@H](O)[C@@H]1O`: the GI50 (in [1]; in the test on A549; with DU-145; in the test with HCT-116) was over 10000 nM throughout. Moreover, the IC50 (with HL-60; in the test with CCRF-CEM; in [2]) was over 10000 nM each time.
Regarding `OC[C@H]1O[C@@H](n2ccc3c(-c4cc[nH]c4)ncnc32)[C@H](O)[C@@H]1O`, the GI50 in [1] was found to be 440 nM; in the test on A549 it was 360 nM; in the test with DU-145 it was 30 nM; in the test on HCT-116, 500 nM. Besides, the figures for the half-inhibitory concentration (IC50) (in the test with HL-60; in the test on CCRF-CEM; in test [2]) were 1200 nM, 280 nM and 260 nM, respectively.
As to `CCc1ncnc2c1ccn2[C@@H]1O[C@H](CO)[C@@H](O)[C@H]1O`, the GI50 in [1] was 4700 nM; with A549, 4400 nM; in the test with DU-145 it was 1200 nM; with HCT-116 it was 2600 nM. Also, the IC50 in the test on HL-60 is 5600 nM; with CCRF-CEM, 1250 nM; in test [2], 3600 nM.
For the compound `OC[C@H]1O[C@@H](n2cc(F)c3c(-c4ccccc4)ncnc32)[C@H](O)[C@@H]1O`, the GI50 is over 10000 nM in [1], over 10000 nM in the test on A549, 580 nM in the test on DU-145 and over 10000 nM with HCT-116. Besides, the IC50 in the test on HL-60 is over 40000 nM; in the test with CCRF-CEM, 3100 nM; in [2] it was 2600 nM.
Take `OC[C@H]1O[C@@H](n2cc(F)c3c(-c4ccc[nH]4)ncnc32)[C@H](O)[C@@H]1O`: the GI50 came to 310 nM in test [1], 190 nM in the test on A549, 9 nM in the test with DU-145 and 450 nM in the test on HCT-116. Besides, the IC50 with HL-60 worked out at 3300 nM; with CCRF-CEM, 410 nM; in test [2], 230 nM.
As for `OC[C@H]1O[C@@H](n2cc(Cl)c3c(-c4cccs4)ncnc32)[C@H](O)[C@@H]1O`, the GI50 is 1600 nM in [1], 380 nM in the test with A549, 13 nM with DU-145 and 270 nM in the test on HCT-116. Also, the IC50 was 5500 nM in the test on HL-60, 2700 nM with CCRF-CEM and 28200 nM in test [2].
In the case of `Nc1nc(Cl)nc2c1ncn2[C@@H]1O[C@H](CO)[C@@H](O)[C@@H]1F` [CLOFARABINE], the GI50 was 40 nM in the test on NCI-H23, 63 nM in the test on PC-3, 180 nM in the test with HCT-15 and 65 nM in the test on BT-549.
